Assay [1] has as its system A2780. The assay can be described thus: Cell cycle arrest in human A2780 cells assessed as accumulation at G1 phase at 30 uM by propidium iodide staining-based FACS analysis (reference value: 51.839 %). It is filed as functional. In general terms: A flow cytometer gives signals particle by particle.
For assay [2], the system named is A2780. As to the kind of experiment: Induction of apoptosis in human A2780 cells assessed as necrotic cells at 30 uM after 24 hrs by annexin V/propidium iodide staining-based FACS analysis (reference value: 1.78%). Format: functional.
Another assay deals with HT-29. The assay can be described thus: Cytotoxicity against human HT-29 cells after 96 hrs by SRB assay. The conditions noted are these: HT-29, 96 h. It is filed as functional, cell-based. (In general: In SRB staining, fixed cells bind dye roughly in proportion to their protein.)
Assay [3] concerns A2780. The assay can be described thus: Induction of apoptosis in human A2780 cells assessed as necrotic cells at 30 uM after 24 hrs by annexin V/propidium iodide staining-based FACS analysis (reference value: 6.37%). Format: functional.
In the next assay the test system is 8505C. As to the kind of experiment: cells. Format: functional, cell-based. The conditions noted are these: Homo sapiens, 96 h.
In assay [4] the test system is A2780. As to the kind of experiment: Induction of apoptosis in human A2780 cells assessed as vital cells at 30 uM after 24 hrs by annexin V/propidium iodide staining-based FACS analysis (reference value: 82.15%). Format: functional.
Another assay relates to MCF7. The assay can be described thus: Cytotoxicity against human MCF7 cells after 96 hrs by SRB assay. The following applies: MCF7, 96 h. It is filed as functional, cell-based.
The test system of assay [5] is A2780. The assay can be described thus: Cell cycle arrest in human A2780 cells assessed as reduction of G2/M phase at 30 uM by propidium iodide staining-based FACS analysis. Format: functional.
Assay [6] relates to A2780. The assay can be described thus: Cytotoxicity against human A2780 cells after 96 hrs by SRB assay. Format: functional, cell-based. The following applies: A2780, 96 h.
For assay [7], the system named is A2780. As to the kind of experiment: Cell cycle arrest in human A2780 cells assessed as accumulation at G2 phase at 30 uM by propidium iodide staining-based FACS analysis (reference value: 15.721 %). It is filed as functional.
Assay [8] relates to A2780. As to the kind of experiment: Induction of apoptosis in human A2780 cells assessed as DNA ladder formation at 30 uM after 24 hrs by electrophoresis. Format: functional, cell-based. The method, boiled down: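 A2780 cells were exposed to 30 µM compound for 24 h. Floating (dead) cells were collected and washed with PBS, and DNA fragmentation was examined by gel laddering alongside an untreated control.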

For the next assay, the system named is A549. The assay can be described thus: Cytotoxicity against human A549 cells after 96 hrs by SRB assay. It is filed as functional, cell-based. The conditions noted are these: A549, 96 h.
Assay [9] has as its system A2780. As to the kind of experiment: Induction of apoptosis in human A2780 cells assessed as secondary necrotic cells at 30 uM after 24 hrs by annexin V/propidium iodide staining-based FACS analysis (reference value: 9.71%). Format: functional.
The test system of assay [10] is A2780. As to the kind of experiment: Cell cycle arrest in human A2780 cells assessed as accumulation at S phase at 30 uM by propidium iodide staining-based FACS analysis (reference value: 32.439 %). It is filed as functional.
In assay [11] the test system is A2780. The assay can be described thus: Induction of apoptosis in human A2780 cells at 30 uM after 24 hrs by annexin V/propidium iodide staining-based FACS analysis. Format: functional.
Assay [12] in a line: Cytotoxicity against human 518A2 cells after 96 hrs by SRB assay. It is filed as functional, cell-based. The conditions noted are these: 518A2, 96 h.
The next assay relates to NIH3T3. The assay can be described thus: Cytotoxicity against mouse NIH/3T3 cells after 96 hrs by SRB assay. It is filed as ADME, cell-based. The conditions noted are these: NIH3T3, 96 h.
Assay [13] has as its system A2780. The assay can be described thus: Cell cycle arrest in human A2780 cells at 30 uM by propidium iodide staining-based FACS analysis. Format: functional.
The subject of assay [14] is A2780. The assay can be described thus: Cell cycle arrest in human A2780 cells assessed as accumulation at G0/G1 phase at 30 uM by propidium iodide staining-based FACS analysis. Format: functional.

The source made the active and inactive calls. The calls are words filed in the database; no cut-off is given here.

This passage reports Activity and IC50 results from ChEMBL document CHEMBL3108738, “The chemical and biological potential of C ring modified triterpenoids” (Eur J Med Chem, 2014).

Take `COC(=O)[C@]12CCC(C)(C)C[C@H]1C1=C(O)C(=O)[C@@H]3[C@@]4(C)CC[C@H](OC(C)=O)C(C)(C)[C@@H]4CC[C@@]3(C)[C@]1(C)CC2`: the Activity with A2780 [1] amounted to 49.973%; in the assay with A2780 [2] it was 2%; in the assay on A2780 [3], 24.67%; in the assay with A2780 [4], 57.12%; in the assay with A2780 [7], 7.345%; with A2780 [9], 16.21%. The Activity with A2780 [10] is given as 42.682%. Further, the IC50 is 13.5 µM in the assay with HT-29; 8.4 µM in the assay on 8505C; 9.4 µM with MCF7; 4 µM in the assay on A2780 [6]; 8.2 µM with A549; 7.7 µM in assay [12]. The same molecule came in with an IC50 in the assay with NIH3T3 of 12.5 µM. Besides, the result with A2780 [5], with A2780 [8] and with A2780 [11] was Active.
Take `CC(=O)O[C@H]1CC[C@]2(C)[C@H]3C[C@H](OC(C)=O)[C@]45OC(=O)[C@@]6(CCC(C)(C)C[C@H]64)CC[C@@]5(C)[C@]3(C)CC[C@H]2C1(C)C`: the Activity in the assay with A2780 [1] is on record as 56.115%; with A2780 [2], 3.78%; with A2780 [3], 32.66%; in the assay with A2780 [4] it was 44.89%; with A2780 [7], 16.597%; with A2780 [9] it was 18.67%. The Activity in the assay on A2780 [10] came to 27.288%. The IC50 in the assay with HT-29 was 14.1 µM; in the assay with 8505C it was 7 µM; in the assay with MCF7 it was 18.5 µM; with A2780 [6] it was 5.6 µM; in the assay with A549, 6.6 µM; in assay [12], 6.8 µM. Further, in the assay with NIH3T3, the IC50 stood at 7.2 µM. Further, the result in the assay on A2780 [13] was inactive. In addition, the outcome with A2780 [8] and with A2780 [11] was Active.
Take `CC(=O)O[C@H]1CC[C@]2(C)[C@H]3C(=O)C(O)=C4[C@@H]5CC(C)(C)CC[C@]5(C(=O)OCc5ccccc5)CC[C@@]4(C)[C@]3(C)CC[C@H]2C1(C)C`: the Activity in the assay on A2780 [1] turned out to be 62.269%; in the assay with A2780 [2], 1.55%; in the assay on A2780 [3] it was 12.83%; with A2780 [4], 72.96%; in the assay with A2780 [7] it was 15.469%; with A2780 [9] it was 12.64%. In addition, the Activity is recorded as 22.262% in the assay with A2780 [10] and below 20% in the assay with A2780 [14]. Further, the IC50 is above 60 µM in the assay with HT-29; 16.4 µM in the assay on 8505C; above 60 µM in the assay with MCF7; 8.2 µM in the assay with A2780 [6]; above 60 µM in the assay on A549; above 60 µM in assay [12]. The molecule further showed an IC50 in the assay on NIH3T3 above 60 µM.
`COC(=O)[C@]12CCC(C)(C)C[C@H]1[C@H]1C(=O)C[C@@H]3[C@@]4(C)CC[C@H](OC(C)=O)C(C)(C)[C@@H]4CC[C@@]3(C)[C@]1(C)CC2`: the Activity with A2780 [1] is 61.565%; in the assay on A2780 [2], 0.96%; in the assay with A2780 [3], 11%; in the assay on A2780 [4] it was 75.08%; in the assay with A2780 [7] it was 14.004%; in the assay on A2780 [9] it was 12.96%. In addition, the Activity in the assay with A2780 [10] was 24.431%; with A2780 [14], below 20%. Besides, the IC50 in the assay with HT-29 is 46.8 µM; in the assay on 8505C, 31.1 µM; with MCF7, above 30 µM; in the assay on A2780 [6] it was above 30 µM; in the assay with A549, above 30 µM; in assay [12], 40.8 µM. This molecule showed an IC50 in the assay on NIH3T3 of 28.2 µM.
For the molecule `CC(=O)O[C@H]1CC[C@]2(C)[C@H]3CC(=O)[C@@H]4[C@@H]5CC(C)(C)CC[C@]5(C(=O)OCc5ccccc5)CC[C@@]4(C)[C@]3(C)CC[C@H]2C1(C)C`, the Activity in the assay on A2780 [1] came to 58.015%; in the assay on A2780 [7], 1.057%; with A2780 [10], 40.927%. Also, the IC50 in the assay on HT-29 is above 90 µM; in the assay on 8505C, 41.9 µM; with MCF7, above 90 µM; in the assay on A2780 [6] it was 19.8 µM; in the assay on A549, 69.1 µM; in [12], 73.2 µM. The IC50 with NIH3T3 is above 90 µM. Moreover, in the assay with A2780 [5], the outcome was Active.

Usually IC50 stands for the concentration needed to halve the response being measured.
